Results on 30 compounds are retold here after ChEMBL document CHEMBL2385009, “Guaiane-type sesquiterpenes from Curcuma phaeocaulis and their inhibitory effects on nitric oxide production” (J Nat Prod, 2013).

One may read the IC50 as the point on the concentration scale where inhibition reaches its midpoint.

Data set [1] has as its system RAW264.7. Description: Cytotoxicity against mouse RAW264.7 cells at IC50 by MTT assay. The data set is classed as cell-based. In general terms: Tetrazolium assays rely on reduction of a dye to a coloured formazan, in cell work by metabolically active cells.
Data set [2] deals with RAW264.7. Description: Antiinflammatory activity in mouse RAW264.7 cells assessed as inhibition of LPS-induced nitric oxide production after 24 hrs by Griess assay. The data set is classed as functional, cell-based. The settings on record: RAW264.7, 24 h. The essentials:
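RAW 264.7 cells seeded at 1 × 10^5 cells/well, stimulated with LPS 1 μg/mL with or without test compound, 37 °C for 24 h. Nitrite in cell-free supernatant, taken as the NO indicator, measured by Griess reaction: supernatant mixed 1:1 with equal parts 1% sulfanilamide in 5% phosphoric acid and 0.1% N-(1-naphthyl)ethylenediamine, absorbance at 540 nm. Values given as IC50.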

In the case of `CC(C)=C1C[C@H]2[C@@H](CC[C@]2(C)O)C(CO)=CC1=O`, in the data set on RAW264.7 [1], the Activity result is reported as “Non-toxic”. For the same compound, in the data set with RAW264.7 [2], the IC50 stood at 12.9 µM.
The like results for `CC1=C2C[C@H]3[C@@](C)(O)CC[C@@]34O[C@@]2(C[C@@]4(C)O)OC1=O` were, in that order, “Non-toxic” and 1.5 µM.
For `CC1=C2C[C@@H]3[C@H](CC[C@@]3(C)O)[C@](C)(O)C[C@H]2OC1=O`, the Activity entry in the data set with RAW264.7 [1] was “Non-toxic”. The IC50 in the data set on RAW264.7 [2] came out at 1.9 µM.
`CC1=C2C[C@@H]3[C@H](CC[C@@]3(C)O)[C@@](C)(O)C[C@@H]2OC1=O`: in the data set with RAW264.7 [1], the Activity entry is reported as “Non-toxic”. Moreover, the IC50 in the data set on RAW264.7 [2] worked out at 57.9 µM.
For the compound `Cc1cc(=O)c(C(C)(C)O)cc2c1CC[C@]2(C)O`, in the data set on RAW264.7 [1], the Activity entry is given as “Non-toxic”. The 50% inhibitory concentration (IC50) in the data set on RAW264.7 [2] is 5.9 µM.
`CC(C)=C1C[C@H]2[C@@H](CC[C@]2(C)O)[C@@](C)(O)CC1=O`: in the data set with RAW264.7 [1], the Activity entry is given as “Non-toxic”. In addition, in the data set on RAW264.7 [2], the IC50 is 10.3 µM.
`CC1=C2C[C@H]3[C@H](CC[C@]3(C)O)[C@](C)(O)C=C2OC1=O`: the Activity entry in the data set with RAW264.7 [1] is recorded as “Non-toxic”. The IC50 with RAW264.7 [2] turned out to be 2.9 µM.
For the compound `CC1=C2C[C@@H]3[C@@](C)(O)CC[C@@]3(O)[C@](C)(O)C=C2OC1=O`, the Activity entry with RAW264.7 [1] was “Non-toxic”. The IC50 with RAW264.7 [2] is 3 µM.
With `CC1=C2C[C@]3(O)[C@H](C)CC[C@H]3[C@@](C)(O)C=C2OC1=O`, in the data set with RAW264.7 [1], the Activity entry was “Non-toxic”. Besides, the IC50 in the data set with RAW264.7 [2] amounted to 30.1 µM.
As to `CC1=CC(=O)CC[C@@H]2[C@@](C)(O)CC[C@@]12O`, the Activity result in the data set on RAW264.7 [1] was “Non-toxic”. Further, in the data set on RAW264.7 [2], the IC50 came out at 19.6 µM.
In the case of `CC1=C[C@@]2(O)O[C@@]3(CC2=C(C)C)[C@H](C)CC[C@@H]13`, the Activity result with RAW264.7 [1] is “Non-toxic”. For the same compound, the IC50 with RAW264.7 [2] turned out to be 52.2 µM.
For the compound `CC(C)C1=C[C@@H]2[C@@H](CC[C@@H]2C)[C@@](C)(O)CC1`, the Activity result in the data set with RAW264.7 [1] is “Non-toxic”. Further, the half-inhibitory concentration (IC50) in the data set on RAW264.7 [2] stood at 11.4 µM.
Consider `CC(C)=C1C[C@H]2[C@H](CC[C@]2(C)O)[C@](C)(O)CC1=O` [(1S,4S,5S,10R)-ZEDOARONDIOL], for which the Activity entry in the data set with RAW264.7 [1] was “Non-toxic”. The IC50 with RAW264.7 [2] was found to be 16.7 µM.
As for `CC(C)C1=C[C@H]2[C@@H](CC[C@]2(C)O)[C@](C)(O)CC1` [ALISMOXIDE], the Activity entry in the data set on RAW264.7 [1] was “Non-toxic”. Further, the IC50 in the data set with RAW264.7 [2] is 4.3 µM.
For `CC(=O)CCc1ccc(C(C)(C)O)c(=O)cc1C` [CURCUMADIONOL], the Activity result in the data set on RAW264.7 [1] is listed as “Non-toxic”. Besides, the IC50 in the data set with RAW264.7 [2] was 54.2 µM.
`CC1=C[C@]2(O)O[C@@]3(CC2=C(C)C)[C@@H](C)CC[C@@H]13` [CURCUMENOL]: the Activity result in the data set with RAW264.7 [1] is recorded as “Non-toxic”. Besides, the IC50 in the data set on RAW264.7 [2] turned out to be 4.2 µM.
Regarding `C[C@]12CCC(=O)C=C1CC[C@@H]1[C@@H]2[C@@H](O)C[C@@]2(C)[C@H]1CC[C@]2(O)C(=O)CO` [HYDROCORTISONE], the IC50 in the data set with RAW264.7 [2] came out at 43.8 µM.
Turning to `COc1ccc2c(c1)c(CC(=O)O)c(C)n2C(=O)c1ccc(Cl)cc1` [INDOMETHACIN], the IC50 with RAW264.7 [2] came out at 12.1 µM.
Consider `C=C1C[C@]2(O)O[C@@]3(CC2=C(C)C)[C@@H](C)CC[C@@H]13` [ISOCURCUMENOL], for which the Activity entry with RAW264.7 [1] is reported as “Non-toxic”. Further, the IC50 in the data set on RAW264.7 [2] stood at 9.8 µM.
Consider `CC(C)=C1C[C@H]2[C@H](CC[C@]2(C)O)[C@@](C)(O)CC1=O` [ISOZEDOARONDIOL], for which the Activity entry in the data set with RAW264.7 [1] is reported as “Non-toxic”. Further, the IC50 in the data set on RAW264.7 [2] came to 1.4 µM.
For the compound `CC1=CC(=O)[C@@]2(C[C@]3(O)[C@@H](C)CC[C@@H]13)OC2(C)C` [OXYCURCUMENOL EPOXIDE], the Activity entry in the data set with RAW264.7 [1] is listed as “Non-toxic”. In the data set with RAW264.7 [2], the IC50 turned out to be 57.4 µM.
`CC1=CC(=O)C(=C(C)C)C[C@@]2(O)[C@H]1CC[C@]2(C)O` [PROCURCUMADIOL]: in the data set with RAW264.7 [1], the Activity entry is “Non-toxic”. For the same compound, the IC50 in the data set with RAW264.7 [2] turned out to be 11.7 µM.
In the case of `CC1=CC(=O)C(=C(C)C)C[C@H]2[C@H]1CC[C@]2(C)O` [PROCURCUMENOL], the Activity entry in the data set with RAW264.7 [1] is given as “Non-toxic”. Further, the IC50 in the data set on RAW264.7 [2] worked out at 13.7 µM.
Consider `CC1=C2C[C@H]3[C@H](CC[C@]3(C)O)[C@@](C)(O)C[C@H]2OC1=O` [ZEDOALACTONE A], for which the Activity entry in the data set with RAW264.7 [1] is “Non-toxic”. Further, the IC50 in the data set on RAW264.7 [2] stood at 1.6 µM.
As to `CC1=C2C[C@@H]3[C@@](C)(O)CC[C@]3(O)[C@](C)(O)C=C2OC1=O` [ZEDOALACTONE B], the Activity result in the data set with RAW264.7 [1] is on record as “Non-toxic”. In the data set with RAW264.7 [2], the IC50 came out at 1.3 µM.
The like results for `CC1=C2C[C@H]3[C@H](CC[C@]3(C)O)[C@@](C)(O)C[C@@H]2OC1=O` [ZEDOALACTONE C] were, in that order, “Non-toxic” and 61.8 µM.
As for `CC1=C2C[C@@H]3[C@@](C)(O)CC[C@]3(O)[C@@](C)(O)C=C2OC1=O` [ZEDOALACTONE D], the Activity result in the data set on RAW264.7 [1] was “Non-toxic”. In addition, the IC50 in the data set with RAW264.7 [2] is 1.6 µM.
For `CC1=C2C[C@@H]3[C@@](C)(O)CC[C@]34O[C@]4(C)[C@H](O)[C@]2(O)OC1=O` [ZEDOAROLIDE A], the Activity result in the data set on RAW264.7 [1] is “Non-toxic”. The IC50 with RAW264.7 [2] stood at 87.1 µM.
Take `CC1=C2C[C@H]3[C@H](CC[C@]3(C)O)[C@@](C)(O)C[C@]2(O)OC1=O` [ZEDOAROLIDE B]: the Activity entry in the data set on RAW264.7 [1] is on record as “Non-toxic”. For the same compound, in the data set on RAW264.7 [2], the IC50 came out at 4.6 µM.
For the compound `CC(C)=C1C[C@H]2[C@@H](CC[C@]2(C)O)[C@](C)(O)CC1=O` [ZEDOARONDIOL], in the data set with RAW264.7 [1], the Activity entry is “Non-toxic”. For the same compound, the IC50 in the data set with RAW264.7 [2] worked out at 54.2 µM.
